From ChEMBL document CHEMBL4364254 (J Med Chem, 2019) come the findings set out here.

A word on the Ki: it is the equilibrium dissociation constant of an inhibitor or competing ligand from its target. A high value points to weaker binding. For orientation: half-life means the time needed for the level to fall by half in the phase considered. A low value points to rapid decline. Broadly, the Cmax is the peak of the concentration-time curve.

One data set concerns the target Cannabinoid receptor 1 (Homo sapiens, UniProt P21554). Description: Displacement of [3H]CP55940 from human CB1 receptor expressed in HEK293 cell membranes. In a few lines: (§1)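 Competition binding against [3H]CP55940 in membranes from HEK cells overexpressing human CB1 or CB2. Ki values are derived from displacement, and the same membrane format is used for both receptors. Values are averages of three to six independent measurements.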
Background: Displacement assays read how much labelled ligand stays bound in the presence of the test substance.

The target in the next data set is Cannabinoid receptor 2 (Homo sapiens, UniProt P34972). The experiment in a line: Displacement of [3H]CP55940 from human CB2 receptor expressed in HEK293 cell membranes. In a few lines:
as §1

The next data set is filed under the species Homo sapiens. The experiment in a line: Selectivity ratio of Ki for displacement of [3H]CP55940 from human CB2 receptor expressed in HEK293 cell membranes to Ki for displacement of [3H]CP55940 from human CB1 receptor expressed in HEK293 cell membranes. A digest of the protocol: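 Competitive displacement of [3H]CP55940 from membranes of HEK cells overexpressing human CB1 or human CB2. A Ki was determined at each receptor, and selectivity was expressed as Ki(CB2)/Ki(CB1). Ki values are means of three to six independent measurements.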

Data set [1] can be described thus: Half life in Sprague-Dawley rat plasma at 1 mg/kg, po by LC-MS/MS analysis. Type of data set: ADME, organism-based.
Data set [2] can be described thus: Cmax in C57BL6 mouse plasma at 0.3 mg/kg, po measured at 1 hr post dose by LC-MS/MS analysis. Type of data set: ADME, organism-based. Further details: dose 0.3 mg/kg, route oral. A digest of the protocol:
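Female C57BL6 mice, 8 weeks old, received a single oral dose of 0.3 mg/kg in 1% NMP/0.3% Tween 80 in 0.5% Na-CMC. […] Maximum observed concentrations are reported; plasma clearance and half-life come from PK analysis.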

Sequence of Cannabinoid receptor 2 (P34972 whole entry): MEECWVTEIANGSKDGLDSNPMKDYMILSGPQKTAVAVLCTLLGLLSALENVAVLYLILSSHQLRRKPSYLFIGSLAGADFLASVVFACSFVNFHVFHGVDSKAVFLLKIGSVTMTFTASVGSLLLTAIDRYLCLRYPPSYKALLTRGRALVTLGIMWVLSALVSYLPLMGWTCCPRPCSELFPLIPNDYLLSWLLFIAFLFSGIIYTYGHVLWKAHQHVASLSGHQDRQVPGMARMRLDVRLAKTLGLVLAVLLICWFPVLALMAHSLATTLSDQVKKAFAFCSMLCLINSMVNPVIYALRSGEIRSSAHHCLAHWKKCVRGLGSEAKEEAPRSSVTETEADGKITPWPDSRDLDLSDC
Sequence of Cannabinoid receptor 1 (P21554 whole entry): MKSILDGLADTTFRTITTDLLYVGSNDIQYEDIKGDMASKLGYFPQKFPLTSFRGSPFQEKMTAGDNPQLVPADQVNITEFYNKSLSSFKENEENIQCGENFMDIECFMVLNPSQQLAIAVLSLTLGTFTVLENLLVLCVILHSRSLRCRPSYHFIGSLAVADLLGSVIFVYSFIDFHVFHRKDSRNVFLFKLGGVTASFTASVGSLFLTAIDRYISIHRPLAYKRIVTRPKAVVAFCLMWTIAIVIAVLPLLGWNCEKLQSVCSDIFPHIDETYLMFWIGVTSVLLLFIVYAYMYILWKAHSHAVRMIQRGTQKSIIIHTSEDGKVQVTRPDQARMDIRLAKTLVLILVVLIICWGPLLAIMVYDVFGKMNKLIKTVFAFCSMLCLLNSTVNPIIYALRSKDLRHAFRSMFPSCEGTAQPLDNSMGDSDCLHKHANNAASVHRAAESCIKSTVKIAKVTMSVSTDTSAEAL

Consider `CC1(NC(=O)Nc2ccc(F)cc2F)CCN(c2ncnc3c2nc(-c2ccccc2Cl)n3-c2ccc(Cl)cc2)CC1`, for which the Ki at Cannabinoid receptor 1 is 6 nM; on Cannabinoid receptor 2, above 10000 nM.
Take `CC1(NS(=O)(=O)NC2CCCCC2)CCN(c2ncnc3c2nc(-c2ccccc2Cl)n3-c2ccc(Cl)cc2)CC1`: in the data set listed under Homo sapiens, the Ratio Ki is 82. The Ki came to 9 nM on Cannabinoid receptor 1 and 740 nM on Cannabinoid receptor 2.
Consider `O=C(NC1CCCC1)NC1CCN(c2ncnc3c2nc(-c2ccccc2Cl)n3-c2ccc(Cl)cc2)CC1`, for which the Ki at Cannabinoid receptor 2 is above 10000 nM.
Consider `O=C(NCC1CCC(F)(F)CC1)NC1CCN(c2ncnc3c2nc(-c2ccccc2Cl)n3-c2ccc(Cl)cc2)CC1`, for which the Ki at Cannabinoid receptor 1 is 26 nM; on Cannabinoid receptor 2, above 10000 nM.
On Cannabinoid receptor 2, `O=C(NCC1CCCC1)NC1CCN(c2ncnc3c2nc(-c2ccccc2Cl)n3-c2ccc(Cl)cc2)CC1` showed a Ki of 3200 nM.
In the case of `COCCN(C)C(=O)NC1CCN(c2ncnc3c2nc(-c2ccccc2Cl)n3-c2ccc(Cl)cc2)CC1`, the affinity at Cannabinoid receptor 2, expressed as Ki, was 2300 nM.
The compound `O=C(NCc1ccccc1F)NC1CCN(c2ncnc3c2nc(-c2ccccc2Cl)n3-c2ccc(Cl)cc2)CC1` yielded a Ki on Cannabinoid receptor 2 of 220 nM. Compared with the last compound, the Ki is about 10-fold lower.
Consider `O=C(NC1CCCCC1)NC1CCN(c2ncnc3c2nc(-c2ccccc2Cl)n3-c2ccc(Cl)cc2)CC1`, for which the Ki at Cannabinoid receptor 1 was determined as 1.4 nM; at Cannabinoid receptor 2, 4600 nM.
The like results for `O=C(NCC1CCCCC1)NC1CCN(c2ncnc3c2nc(-c2ccccc2Cl)n3-c2ccc(Cl)cc2)CC1` were, in that order, 0.9 nM and 7600 nM.
On to `CC1(NC(=O)NC2CCN(c3ncnc4c3nc(-c3ccccc3Cl)n4-c3ccc(Cl)cc3)CC2)CCC(F)(F)CC1`, for which the values for the inhibition constant Ki at Cannabinoid receptor 1 and on Cannabinoid receptor 2 were 5 nM and 7500 nM, respectively.
On to `CC1(NC(=O)NC2CCCCC2)CCN(c2ncnc3c2nc(-c2ccccc2Cl)n3-c2ccc(Cl)cc2)CC1`, for which the figures for the Ki on Cannabinoid receptor 1 and at Cannabinoid receptor 2 were 13 nM and above 10000 nM, respectively.
`CC1(NC(=O)NCc2ccccc2F)CCN(c2ncnc3c2nc(-c2ccccc2Cl)n3-c2ccc(Cl)cc2)CC1`: in the data set listed under Homo sapiens, the Ratio Ki was found to be 73. Besides, the Ki was 15 nM at Cannabinoid receptor 1 and 1100 nM at Cannabinoid receptor 2.
As for `CC1(NC(=O)NC2CCC(F)(F)CC2)CCN(c2ncnc3c2nc(-c2ccccc2Cl)n3-c2ccc(Cl)cc2)CC1`, the Ki is 17 nM at Cannabinoid receptor 1 and above 10000 nM at Cannabinoid receptor 2.
For `CC1(NC(=O)Nc2ccccc2F)CCN(c2ncnc3c2nc(-c2ccccc2Cl)n3-c2ccc(Cl)cc2)CC1`, the figures for the Ki on Cannabinoid receptor 1 and on Cannabinoid receptor 2 were 4 nM and above 10000 nM, respectively.
For `O=C(NC1CCN(c2ncnc3c2nc(-c2ccccc2Cl)n3-c2ccc(Cl)cc2)CC1)N1CCCCC1`, the Ratio Ki in the data set filed under Homo sapiens came to 330. Further, the inhibitory constant (Ki) at Cannabinoid receptor 1 amounted to 1.2 nM; on Cannabinoid receptor 2, 400 nM.
`O=C(NCC1CCCCC1)NC1CCN(c2ncnc3c2nc(-c2ccccc2Cl)n3-c2ccc(C(F)(F)F)nc2)CC1`: affinity on Cannabinoid receptor 1 was put at a Ki of 730 nM.
As for `CC(C)CN(C)C(=O)NC1CCN(c2ncnc3c2nc(-c2ccccc2Cl)n3-c2ccc(Cl)cc2)CC1`, the Ki on Cannabinoid receptor 2 amounted to 600 nM.
Regarding `O=C(NC1CCN(c2ncnc3c2nc(-c2ccccc2Cl)n3-c2ccc(Cl)cc2)CC1)NC1(C(F)(F)F)CCCC1`, the results for the Ki at Cannabinoid receptor 1 and on Cannabinoid receptor 2 were 6.3 nM and above 10000 nM, respectively.
For `CC1(NC(=O)Nc2ccc(OC(F)F)nc2)CCN(c2ncnc3c2nc(-c2ccccc2Cl)n3-c2ccc(Cl)cc2)CC1`, in that order: 81 nM and above 10000 nM.
Regarding `CCCN(CC(F)(F)F)C(=O)NC1CCN(c2ncnc3c2nc(-c2ccccc2Cl)n3-c2ccc(Cl)cc2)CC1`, the Ratio Ki in the data set filed under Homo sapiens turned out to be 2500. Further, the Ki worked out at 1.1 nM at Cannabinoid receptor 1 and 2800 nM at Cannabinoid receptor 2.
For the compound `O=C(Nc1ccc(F)cc1F)NC1CCN(c2ncnc3c2nc(-c2ccccc2Cl)n3-c2ccc(Cl)cc2)CC1`, the half-life in data set [1] is 12 h. The concentration in data set [2] peaked (Cmax) at 1230 ng/mL.
On to `CCCN(C)C(=O)NC1CCN(c2ncnc3c2nc(-c2ccccc2Cl)n3-c2ccc(Cl)cc2)CC1`, for which the affinity on Cannabinoid receptor 2, expressed as Ki, was 630 nM.
